The record followed here is ChEMBL document CHEMBL4513216, “Probing the Open Global Health Chemical Diversity Library for Multistage-Active Starting Points for Next-Generation Antimalarials” (ACS Infect Dis, 2020).

The data set can be described thus: Toxicity liver stage against HepG2, at 10uM. Format: cell-based. The arrangement: test concentration 10 uM, cell line HepG2-A16-CD81EGFP. Particulars: human, HepG2-A16-CD81EGFP cells; read-out: INHIBITION
The method, boiled down: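 Uninfected HepG2-A16-CD81EGFP cells, 3 × 10^3 per well, 1536-well, plated on prespotted compound at 10 μM final, parasite-free screening media added to match infected plates; puromycin 10 μM positive, DMSO 0.5% negative; run in parallel with 48 h PbLuc assay at 37 °C, 5% CO2; viability by CellTiter-Glo luminescence, normalized to controls.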
Regarding `Cc1ccc(C(=O)N2CCC3(CCCCC3)C2)c(=O)[nH]1`, the cytotoxicity at 10 µM is -2.47%. As for `O=C(c1cccnc1N1CCOC(c2ccc(F)cc2)C1)N1CCCC1` (configuration not stated), the figure is 8.04%; as for `CCn1c(CN2CCCC2)nnc1C1CCN(Cc2ccncc2)CC1`, -0.384%; as for `CCC(CO)N(C/C(C)=C/c1ccco1)Cc1ccsc1` (configuration not stated), 1.12%.

Consider `Cc1cccn2cc(CNCc3cccc4c3OCCCO4)nc12`, for which the cytotoxicity at 10 µM amounted to 15.5%. As for `O=C(Nc1c(N2CCCC2)cccc1N1CCCC1)c1ccccn1`, the cytotoxicity at 10 µM is -25.7%. Take `Cc1c[nH]nc1C1CCN(C(=O)C2CCOCC2)C1` (configuration not stated): the cytotoxicity at 10 µM came out at 4.71%. Turning to `Cc1ccnn1CCC(=O)N1CCCC[C@@]2(C)[C@@H]1CCC(=O)N2C`, the cytotoxicity at 10 µM amounted to 3.38%.

Consider `O=C(NC1CCCCC1)[C@H]1CNC[C@@H](COc2cccnc2)C1`, for which the cytotoxicity at 10 µM is -8.98%. As for `CCc1nnc(N2C[C@@H](CN(C)CCO)[C@@H](CO)C2)s1`, the figure is -5.61%; as for `Cc1ccc(CN2CC(C(=O)NCC3CC3)C3(CCOCC3)C2)s1` (configuration not stated), -3.66%. On to `COc1ccc2c(c1)OCC(Cc1cnc(N)c(C)c1)C2` (configuration not stated), for which the cytotoxicity at 10 µM is -1.23%. For `O=S(=O)(CC1CCCCC1)NCc1ccc(O)nc1`, the cytotoxicity at 10 µM worked out at 5.27%. As to `CCOC(=O)CNC(=O)NCc1cccn1Cc1ccccc1C`, the cytotoxicity at 10 µM stood at 4.9%.

Take `CC(C)(O)CCc1cccc(C(=O)N2CCC[C@H]2C(N)=O)c1`: the cytotoxicity at 10 µM is 10.4%. The same measure for `CCc1cnc(N2CCN(Cc3ccon3)CC2)s1`: 1.16%; for `Cc1cnc(N2CC[C@@H]3O[C@@H](COCc4ccccn4)CC[C@@H]32)nc1`: -88.3%.

Take `CC(C)(C)OC(=O)N1CCCN1C(=O)c1cccc(F)c1F`: the cytotoxicity at 10 µM was -10.3%. In the case of `CCC(C(=O)N(C)Cc1cc(-c2ccccc2)n[nH]1)n1cccn1` (configuration not stated), the cytotoxicity at 10 µM is -7.35%. The same measure for `CN1CCN(Cc2cn3c(n2)CN(C(=O)N2CCCC2)CC3)CC1`: 3.23%; for `Cc1nc(CCNC(=O)C2CC(=O)N(C(C)(C)C)C2)sc1C` (configuration not stated): -13.2%; for `Cc1cccc(-n2cnc(Cl)c2C(=O)O)c1`: -1.26%. `CC(C)S(=O)(=O)N1C[C@@H](O)[C@H](N(C)Cc2ccc(F)cc2)C1`: the cytotoxicity at 10 µM was 2.51%. The same measure for `NC1CCN(C(=O)c2c(F)cccc2Br)CC1`: 11.4%. As for `Cc1cc(C)c2ncn(CCC(C)O)c(=O)c2c1` (configuration not stated), the figure is 2.1%; as for `COc1cccc2c1N(Cc1noc(C(C)(C)C)n1)CCC2`, 10.9%. As to `O=C(NCc1ccoc1)NC1CCN(c2ncccn2)CC1`, the cytotoxicity at 10 µM stood at 6.36%. The same measure for `CCN(CC)c1ccc(CNC(=O)c2cnc(C)cn2)cn1`: 6.21%; for `NCC(=O)N1CCC2(CC1)CN(C(=O)Cc1ccc(Cl)cc1)CCO2`: 5.56%; for `COC(=O)[C@@H]1C[C@@H](O)CN1Cc1ccn(-c2ccc(F)cc2)n1`: -5.17%. With `Cc1cnccc1NC(=O)CCc1ccsc1`, the cytotoxicity at 10 µM is -3.51%. The same measure for `CN(C)CCOCc1nnc2n1CCN(Cc1cccs1)CC2`: 9.03%. As for `CN(C)C(=O)CN1CCc2onc(-c3ccccc3F)c2C1`, the figure is 2.45%; as for `CN(Cc1cc(-c2ccccc2)no1)C1CCCN(c2cccnn2)C1` (configuration not stated), -10.2%; as for `Cc1cnn(C2CCCN(C(=O)c3ccc4c(c3)CCC4)C2)c1` (configuration not stated), -4.81%. As for `CN(C)c1ccc(C(CNS(=O)(=O)c2cccs2)N2CCCC2)cc1` (configuration not stated), the figure is 2.31%; as for `Cn1cc(C(=O)N2CCN(Cc3ccsc3)CC2)cn1`, -10%; as for `CCOc1cc(C(=O)n2cccn2)cc(OCC)c1OCC`, 2.83%.

For `O=C(C1=CC2(CCNCC2)c2ccccc21)N1CCCC1`, the cytotoxicity at 10 µM is -2.07%. The same measure for `CC(C)N1CCC(CN2CCn3nc(CNC(=O)N(C)C)cc3C2)CC1`: 1.09%. As for `Cc1nc(C)n(C2CCCN(C(=O)c3cccnc3NC(C)C)C2)n1` (configuration not stated), the figure is -2.28%; as for `CNC(=O)[C@H]1CC[C@@H]2[C@@H](CCN2CCOCc2ccccc2)O1`, -109%. For `NC(=O)[C@@H]1CCCN1C(=O)c1cn(C/C=C/c2ccccc2)nn1`, the cytotoxicity at 10 µM turned out to be 2.32%. Regarding `COCC(=O)NCCc1ccc(I)s1`, the cytotoxicity at 10 µM amounted to 11.3%. For `CC(C)c1nc(C2CCCN2CCOCC2CC2)no1` (configuration not stated), the cytotoxicity at 10 µM was 1.8%.

As to `CCn1ncc2c1C(COCC1CC1)CN(C(=O)c1ccncn1)C2` (configuration not stated), the cytotoxicity at 10 µM is -74.8%. Consider `O=C1CCCCN1CSc1nnnn1-c1ccc(Cl)cc1`, for which the cytotoxicity at 10 µM is -48.4%.

As to `C=C(C)COc1cccc(CNC(CC)c2ccnn2C)c1` (configuration not stated), the cytotoxicity at 10 µM is -4.21%. The same measure for `c1cncc(C2COC3(CCN(CC4CCOCC4)CC3)C2)c1` (configuration not stated): -10.4%; for `Cc1ccsc1[C@@H]1CCN(C(=O)CCc2nc3ccccc3[nH]2)C[C@H]1O`: -1.67%. As to `CCCc1nc(CN(CC)C(=O)c2ccc3c(c2)nnn3C)no1`, the cytotoxicity at 10 µM was 9.43%. In the case of `Cc1cnn(CC(C)NCc2cc(=O)n3cc(C)ccc3n2)c1` (configuration not stated), the cytotoxicity at 10 µM turned out to be 3.89%. For `CCn1c(CN(C)C)nnc1C1CCN(Cc2ccc(C)s2)CC1`, the cytotoxicity at 10 µM is 7.01%. As to `CCn1cnnc1CNC(=O)N(C)Cc1ccc(Cl)cc1Cl`, the cytotoxicity at 10 µM is -17.7%. Consider `CC(C)N(Cc1ccc(Cl)c(Cl)c1)C(=O)Cn1cncn1`, for which the cytotoxicity at 10 µM was determined as 4.19%. As for `NCc1cn(CC2CCCN(C(=O)CC3=CCCCC3)C2)nn1` (configuration not stated), the figure is 1.46%.

Take `O=C(C1CC(F)(F)C1)N1C[C@@H]2CN(CC3CC3)CCO[C@@H]2C1`: the cytotoxicity at 10 µM is -0.336%. With `CCCN1CCC(NC(=O)Nc2ccc(OC)c(OC)c2)CC1`, the cytotoxicity at 10 µM is -13.4%. In the case of `N#Cc1ccc(C(=O)N2CCn3c(Cn4cccn4)cnc3C2)cc1`, the cytotoxicity at 10 µM worked out at 3.09%. Turning to `O=C([C@H]1CC[C@@H]2[C@@H](CCN2Cc2ccsc2)O1)N1CCOCC1`, the cytotoxicity at 10 µM was 1.3%. `Cn1cc(C2CCCN2C(=O)Cn2ccc3ccccc32)cn1` (configuration not stated): the cytotoxicity at 10 µM was found to be 5.08%. Take `CCn1ccnc1CN1CCCN(C(=O)COC2CCCC2)CC1`: the cytotoxicity at 10 µM is -6.58%. `CC(C)C(=O)N1CC2(CCN(CC(C)(C)C)CC2)C1`: the cytotoxicity at 10 µM was -5.28%.

Consider `CC(Cn1cccn1)NC(=O)NCc1cccs1` (configuration not stated), for which the cytotoxicity at 10 µM was -0.12%. The same measure for `Cc1ccc(CNC(=O)c2ccc(=O)n(C)n2)c(OC2CCCC2)c1`: 5.25%. The same measure for `CCc1nc(CN2CCCN(C(=O)COC(C)C)CC2)cs1`: -15%. As for `O=C(c1cc[nH]n1)N1CC[C@@H]2CN(Cc3ccccc3)S(=O)(=O)[C@@H]2CC1`, the figure is 4.35%; as for `Cc1cccc(C)c1OC1CN(C(=O)C2CC(=O)N(C(C)(C)C)C2)C1` (configuration not stated), 0.213%. As to `Cc1nc(CN2CCN(C(=O)c3sccc3C)CC2)cs1`, the cytotoxicity at 10 µM is 0.96%. As for `Cc1ncsc1C(=O)NCCNc1cnccn1`, the figure is 0.00742%; as for `O=C(Nc1ccccc1F)NC1(CO)CCOCC1`, -46.4%.

Regarding `COc1cc(NC2CCS(=O)(=O)C2)ncn1` (configuration not stated), the cytotoxicity at 10 µM was 7.53%. As for `Cc1cnn(CC2CCCN2CC(=O)Nc2cc(C)no2)c1` (configuration not stated), the figure is 2.27%.

As for `O=C(O)c1ccnc(SCC(=O)c2ccccc2)c1`, the cytotoxicity at 10 µM was -3.78%. In the case of `Cc1ccc(C(=O)N2CC[C@H]3[C@@H]2CCC(=O)N3c2cccnc2)o1`, the cytotoxicity at 10 µM was -106%. As to `CSCc1nc(CNC(=O)C2CCCN(C(=O)N(C)C)C2)cs1` (configuration not stated), the cytotoxicity at 10 µM is -3.99%. The same measure for `CC(C)CNC(=O)Cn1ccc2ccccc21`: -43.4%; for `Fc1ccc2[nH]c(C3CCCN3CCc3ccccn3)nc2c1` (configuration not stated): -9.7%; for `CNC(=O)CCc1cc(C2CCNCC2)nc(C)n1`: -6.41%. The same measure for `CC(C)c1nnc2n1CCN(Cc1cc(Cl)c3c(c1)OCCO3)C2`: 0.549%; for `O=C(N[C@@H]1CCC[C@@H](N2CCCC2)[C@@H]1O)c1cnn2cccnc12`: 10.6%; for `COc1ccc(-c2cn(CCSc3ncn[nH]3)nn2)cn1`: 3.36%. As for `O=C(c1ccncc1)N1CCC2(COc3ncccc3S(=O)(=O)N2)C1` (configuration not stated), the figure is 9.62%; as for `CNC(=O)CC1CCN(C(=O)Nc2ccc(-c3cc[nH]n3)cc2)CC1`, 6.8%; as for `Cc1cc(-c2ccccc2Cl)nc(N)n1`, -0.268%. For `CN(C)C(C(=O)NCC1(O)CCCCC1)c1cccc(F)c1` (configuration not stated), the cytotoxicity at 10 µM was -2.07%. `Fc1cccnc1CN1CCCCC1c1ccn2ccnc2n1` (configuration not stated): the cytotoxicity at 10 µM was 0.505%. Take `O=C(NC[C@]1(O)CN(Cc2ccccc2F)C[C@H]1O)c1ccccn1`: the cytotoxicity at 10 µM came to 1.15%. For the compound `O=C(CCn1cc(Cl)cn1)N1CCN(CC2CC2)[C@@H]2CS(=O)(=O)C[C@@H]21`, the cytotoxicity at 10 µM worked out at 2.28%. The same measure for `CCCc1nc(N2CCC(C)CC2)c2c(n1)c(C)nn2CC`: 1.64%; for `COC(=O)CN1CCCN(C(=O)CCOc2cccc(C)c2C)CC1`: -1.73%. Consider `COCC(=O)Nc1ccc([C@@H](O)[C@H]2COCC(=O)N2C)cc1`, for which the cytotoxicity at 10 µM is 10.3%. The same measure for `COc1ccc2nc(C3CC3)cc(C(=O)NCC(=O)N(C)C)c2c1`: -3.41%. As for `NC1CCN(C(=O)c2cnc(Cc3c(Cl)cccc3Cl)nc2O)C1` (configuration not stated), the figure is -0.803%; as for `Cc1n[nH]c(CCC(=O)N2CCOC(Cc3ccccc3)C2)c1C` (configuration not stated), -44.1%. Consider `Cc1cc(CN(C)C(C(=O)O)c2ccc(C(C)(C)C)cc2)on1` (configuration not stated), for which the cytotoxicity at 10 µM is -6.36%. As for `CC(=O)NCC1CN(c2ccc3c(Cl)ccnc3c2F)CCO1` (configuration not stated), the figure is 5.29%.
